Columns and labels:
[1] = system: Canis familiaris; assay: Activity for gastric antisecretory activity in dogs by intrapouch administration and the value ranges between 0.06-0.12; assay type: functional; details: Canis lupus familiaris, Stomach
Summary of the method: (§1)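 Adult female beagles (6-11 kg) with innervated Pavlov pouches, fasted 24 h with water available. Prostaglandin in isosmotic phosphate buffer pH 7.4 (≤20% ethanol) or vehicle given into the pouch via Thomas cannula after a 30-min basal collection. Canned food fed 30 min later. Juice collected at 30-min intervals for 4 h; acid output = volume × acidity.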

[2] = system: Rattus norvegicus; assay: Activity for diarrheagenic effect in rats by intragastric administration and the value ranges between 947-1848; assay type: functional; details: po
Summary of the method: (§2)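 Adult male Charles River rats (210–230 g), individually housed, fasted 24 h with water ad libitum. Logarithmically graded prostaglandin doses given orally (intragastric), N = 6-12 per group. Diarrhea scored all-or-none over 8 h after dosing. Prostaglandin stock 1 mg/mL in absolute ethanol, diluted in phosphate buffer pH 7.4 to at most 20% ethanol.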

[3] = system: Rattus norvegicus; assay: Activity for diarrheagenic effect in rats by intragastric administration and the value ranges between 141-1134; assay type: functional; details: po; summary of the method: as §2
[4] = system: Canis familiaris; assay: Activity for gastric antisecretory activity in dogs by intrapouch administration and the value ranges between 0.069-0.096; assay type: functional; details: Canis lupus familiaris, Stomach; summary of the method: as §1
[5] = system: Rattus norvegicus; assay: Activity for diarrheagenic effect in rats by intragastric administration and the value ranges between 106-698; assay type: functional; details: po; summary of the method: as §2
[6] = system: Canis familiaris; assay: Activity for gastric antisecretory activity in dogs by intrapouch administration and the value ranges between 0.083-0.094; assay type: functional; details: Canis lupus familiaris, Stomach; summary of the method: as §1
[7] = system: Canis familiaris; assay: Activity for gastric antisecretory activity in dogs by intrapouch administration and the value ranges between 0.017-0.032; assay type: functional; details: Canis lupus familiaris, Stomach; summary of the method: as §1
[8] = system: Rattus norvegicus; assay: Activity for diarrheagenic effect in rats by intragastric administration and the value ranges between 37-77; assay type: functional; details: po; summary of the method: as §2
[9] = system: Canis familiaris; assay: No inhibitory activity (3 ug/kg) for gastric antisecretory activity in dogs by intrapouch administration; assay type: functional, Canis lupus familiaris, Stomach
Summary of the method: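 Food-stimulated Pavlov-pouch beagles were dosed intrapouch, highest dose tested 3.0 µg/kg, in phosphate buffer pH 7.4 with at most 20% ethanol. Gastric juice was collected at 30-min intervals for 4 h after feeding. Percent reduction of total acid output (volume × acidity) from control was calculated.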

[10] = system: Rattus norvegicus; assay: Activity for diarrheagenic effect in rats by intragastric administration; assay type: functional; details: po; summary of the method: as §2
[11] = system: Canis familiaris; assay: Activity for gastric antisecretory activity in dogs by intrapouch administration; assay type: functional; details: Canis lupus familiaris, Stomach; summary of the method: as §1
[12] = system: Canis familiaris; assay: Activity for gastric antisecretory activity in dogs by intrapouch administration and the value ranges between 63.2-76.9; assay type: functional; details: Canis lupus familiaris, Stomach; summary of the method: as §1

## COC(=O)CC/C=C\CC[C@H]1C(=O)C[C@@H](O)[C@@H]1/C=C/CC(C)(O)CCC1CCCC1 (stereo partly drawn)
[1]
  ED50: 0.09 µg/kg
[2]
  ED50: 1310 µg/kg

## COC(=O)CC/C=C\CC[C@H]1C(=O)C[C@@H](O)[C@@H]1/C=C/CC(C)(O)CCC1CCC1 (stereo partly drawn)
[3]
  ED50: 316 µg/kg
[4]
  ED50: 0.09 µg/kg

## COC(=O)CC/C=C\CC[C@H]1C(=O)C[C@@H](O)[C@@H]1/C=C/CC(C)(O)CCC1CC1 (stereo partly drawn)
[5]
  ED50: 273 µg/kg
[6]
  ED50: 0.09 µg/kg

## CCCCC(C)(O)C/C=C/[C@H]1[C@H](O)CC(=O)[C@@H]1CC/C=C\CCC(=O)OC (stereo partly drawn) [ENISOPROST]
[7]
  ED50: 0.023 µg/kg
[8]
  ED50: 49 µg/kg

## COC(=O)CC/C=C\CC[C@H]1C(=O)C[C@@H](O)[C@@H]1/C=C/CC(C)(O)CCCCO (stereo partly drawn)
[9]
  Inhibition: 0%

## COC(=O)CC/C=C\CC[C@H]1C(=O)C[C@@H](O)[C@@H]1/C=C/CC(C)(O)CCC1CCCCCC1 (stereo partly drawn)
[10]
  ED50: > 3160 µg/kg
[11]
  ED50: ~95 µg/kg

## COC(=O)CC/C=C\CC[C@H]1C(=O)C[C@@H](O)[C@@H]1/C=C/CC(C)(O)CCC1CCCCC1 (stereo partly drawn)
[10]
  ED50: > 3160 µg/kg
[12]
  ED50: 70 µg/kg
